Measurements published in ChEMBL document CHEMBL3044619, “Natural fungicides from Ruta graveolens L. leaves, including a new quinolone alkaloid” (J Agric Food Chem, 2003).
Calls of active or inactive are those of the source. No cut-off for these calls is given here.

Columns and labels:
[1] = test system: Botrytis cinerea; assay: Antifungal activity against Botryotinia fuckeliana assessed as growth inhibition at 30 to 300 uM after 48 hr by microplate photometric analysis; assay type: functional, organism-based
Summary of the method: (§1)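 96-well broth microdilution on conidia from 7–10-day PDA cultures of isolates from strawberry, grape or orchid. Conidia were in RPMI buffered with 0.165 M MOPS (pH 7). Ethanol stocks were diluted to final 30, 100 and 300 µM, with duplicate wells and compound-only blanks. Plates were incubated at 24 ± 2 °C under a 12-h photoperiod and read at A620 after 48 h. Results are % change versus untreated conidia controls, split-plot design run twice (n = 4).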

[2] = test system: Colletotrichum gloeosporioides; assay: Antifungal activity against Colletotrichum gloeosporioides assessed as growth inhibition at 100 uM after 48 hr by microplate photometric analysis; assay type: functional; conditions: read-out: GI; summary of the method: as §1
[3] = test system: Phomopsis obscurans; assay: Antifungal activity against Phomopsis obscurans assessed as growth inhibition at 30 uM after 120 hr by microplate photometric analysis; assay type: functional; conditions: Paraphomopsis obscurans, read-out: GI
Summary of the method: (§2)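 Phomopsis conidia, from strawberry or grape isolates grown 7–10 days on PDA, were tested in RPMI/0.165 M MOPS (pH 7) microtiter wells. Ethanol stocks were diluted to final 30, 100 and 300 µM, with duplicate wells and compound-only blanks. Incubation was at 24 ± 2 °C under a 12-h photoperiod, with A620 read at 120 h because germination is slow. Results are % change versus untreated conidia controls, run twice in time (n = 4).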

[4] = test system: Colletotrichum fragariae; assay: Antifungal activity against Colletotrichum fragariae assessed as growth inhibition at 30 to 300 uM after 48 hr by microplate photometric analysis; assay type: functional; summary of the method: as §1
[5] = test system: Diaporthe ampelina; assay: Antifungal activity against Diaporthe ampelina assessed as growth inhibition at 30 uM after 120 hr by microplate photometric analysis; assay type: functional, organism-based
Summary of the method: (§3)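 P. viticola was isolated from grape, and its conidia were harvested from 7–10-day PDA cultures, filtered and adjusted photometrically to 1.0 × 10^6/mL. Growth was run in RPMI broth buffered with 0.165 M MOPS (pH 7) at final 30, 100 or 300 µM (120 mM stocks in 95% ethanol), with duplicate wells, at 24 ± 2 °C under a 12-h photoperiod. A620 was read at 120 h and expressed relative to untreated conidia controls.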

[6] = test system: Colletotrichum acutatum; assay: Antifungal activity against Colletotrichum acutatum assessed as growth inhibition at 300 uM after 48 hr by microplate photometric analysis; assay type: functional; conditions: read-out: GI; summary of the method: as §1
[7] = test system: Phomopsis obscurans; assay: Antifungal activity against Phomopsis obscurans assessed as growth inhibition at 100 uM after 120 hr by microplate photometric analysis; assay type: functional; conditions: Paraphomopsis obscurans, read-out: GI; summary of the method: as §2
[8] = test system: Botrytis cinerea; assay: Stimulation of Botryotinia fuckeliana growth at 30 uM after 48 hr by microplate photometric analysis; assay type: functional, organism-based
Summary of the method: (§4)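 Conidia came from 7–10-day PDA cultures (24 ± 2 °C, 12-h photoperiod) and were filtered and adjusted photometrically to 1.0 × 10^6/mL. B. cinerea was isolated from grape, C. gloeosporioides from strawberry and F. oxysporum from orchid. Growth was run in MOPS-buffered RPMI (0.165 M, pH 7) at final 30, 100 or 300 µM from 120 mM ethanol stocks, with duplicate wells, and read as A620 at 48 h. Results are % of untreated growth.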

[9] = test system: Fusarium oxysporum; assay: Antifungal activity against Fusarium oxysporum assessed as growth inhibition at 300 uM after 48 hr by microplate photometric analysis; assay type: functional; conditions: read-out: GI; summary of the method: as §1
[10] = test system: Phomopsis obscurans; assay: Antifungal activity against Phomopsis obscurans assessed as growth inhibition at 300 uM after 120 hr by microplate photometric analysis; assay type: functional; conditions: Paraphomopsis obscurans; for inhibition of growth at 300 µM: read-out: GI; summary of the method: as §2
[11] = test system: Botrytis cinerea; assay: Antifungal activity against Botryotinia fuckeliana assessed as growth inhibition at 300 uM after 48 hr by microplate photometric analysis; assay type: functional, organism-based; summary of the method: as §4
[12] = test system: Diaporthe ampelina; assay: Stimulation of Diaporthe ampelina growth at 30 to 300 uM after 120 hr by microplate photometric analysis; assay type: functional, organism-based; summary of the method: as §3
[13] = test system: Colletotrichum acutatum; assay: Stimulation of Colletotrichum acutatum growth at 30 uM after 48 hr by microplate photometric analysis; assay type: functional; summary of the method: as §1
[14] = test system: Phomopsis obscurans; assay: Stimulation of Phomopsis obscurans growth at 30 to 300 uM after 120 hr by microplate photometric analysis; assay type: functional, organism-based; conditions: Paraphomopsis obscurans; summary of the method: as §2
[15] = test system: Colletotrichum gloeosporioides; assay: Stimulation of Colletotrichum gloeosporioides growth at 30 to 300 uM after 48 hr by microplate photometric analysis; assay type: functional, organism-based; summary of the method: as §4
[16] = test system: Botrytis cinerea; assay: Stimulation of Botryotinia fuckeliana growth at 30 to 300 uM after 48 hr by microplate photometric analysis; assay type: functional, organism-based; summary of the method: as §1
[17] = test system: Diaporthe ampelina; assay: Antifungal activity against Diaporthe ampelina assessed as growth inhibition at 300 uM after 120 hr by microplate photometric analysis; assay type: functional; conditions: read-out: GI; summary of the method: as §2
[18] = test system: Phomopsis obscurans; assay: Antifungal activity against Phomopsis obscurans assessed as growth inhibition at 30 to 300 uM after 120 hr by microplate photometric analysis; assay type: functional, organism-based; conditions: Paraphomopsis obscurans; summary of the method: as §2
[19] = test system: Colletotrichum gloeosporioides; assay: Antifungal activity against Colletotrichum gloeosporioides assessed as growth inhibition at 300 uM after 48 hr by microplate photometric analysis; assay type: functional; conditions: read-out: GI; summary of the method: as §1
[20] = test system: Fusarium solani; assay: Fungistatic activity against Fusarium solani assessed as growth inhibition; assay type: functional, organism-based
[21] = test system: Diaporthe ampelina; assay: Antifungal activity against Diaporthe ampelina assessed as growth inhibition at 30 to 300 uM after 120 hr by microplate photometric analysis; assay type: functional, organism-based; summary of the method: as §2
[22] = test system: Fusarium oxysporum; assay: Stimulation of Fusarium oxysporum growth at 30 uM after 48 hr by microplate photometric analysis; assay type: functional, organism-based; summary of the method: as §4
[23] = test system: Colletotrichum fragariae; assay: Antifungal activity against Colletotrichum fragariae assessed as growth inhibition at 300 uM after 48 hr by microplate photometric analysis; assay type: functional; conditions: read-out: GI; summary of the method: as §1

Cn1c(CCCCCCc2ccc3c(c2)OCO3)cc(=O)c2ccccc21
growth inhibition (GI) [1]: Active
inhibition of growth at 100 µM [2]: 67.7%
inhibition of growth at 30 µM [3]: 100%
growth inhibition (GI) [4]: Active
growth inhibition (GI) [5]: Active
inhibition of growth at 300 µM [6]: 57%

CCCCCCCCCc1cc(=O)c2ccccc2[nH]1
inhibition of growth at 100 µM [7]: 100%
Activity [8]: Active
inhibition of growth at 300 µM [9]: 37%
growth inhibition (GI) [4]: Active
growth inhibition (GI) [5]: Active
growth inhibition (GI) [10]: inactive
inhibition of growth at 300 µM [6]: 50%

O=c1cc(CCCCc2ccc3c(c2)OCO3)[nH]c2ccccc12
growth inhibition (GI) [11]: Active
inhibition of growth at 30 µM [3]: 100%
growth inhibition (GI) [5]: Active

O=c1cc(O)c2ccccc2o1 [4-HYDROXYCOUMARINS]
Activity [12]: Active
Activity [13]: 15%
Activity [14]: Active
Activity [15]: Active
Activity [16]: Active

CCCCNC(=O)n1c(NC(=O)OC)nc2ccccc21 [BENOMYL]
inhibition of growth at 300 µM [17]: 57%
growth inhibition (GI) [1]: Active
inhibition of growth at 300 µM [9]: 77%
growth inhibition (GI) [18]: Active
growth inhibition (GI) [4]: 76%
inhibition of growth at 300 µM [6]: 33%
inhibition of growth at 300 µM [19]: 66%

COc1c2ccoc2cc2oc(=O)ccc12 [BERGAPTEN]
Activity [13]: 15%
IC50 [20]: 27.7 µM
inhibition of growth at 30 µM [3]: 80%
growth inhibition (GI) [21]: Active
Activity [15]: Active

O=C1C2CC=CCC2C(=O)N1SC(Cl)(Cl)Cl (configuration not stated) [CAPTAN]
inhibition of growth at 300 µM [9]: 100%
growth inhibition (GI) [21]: Active
growth inhibition (GI) [18]: Active

Cn1c(-c2ccc3c(c2)OCO3)cc(=O)c2ccccc21 [GRAVEOLINE]
Activity [12]: Active
inhibition of growth at 100 µM [7]: 100%
Activity [8]: Active
inhibition of growth at 300 µM [9]: 44%
growth inhibition (GI) [4]: Active

COc1ccc2ccc(=O)oc2c1 [HERNIARIN]
Activity [12]: Active
Activity [13]: 15%
growth inhibition (GI) [11]: Active
Activity [22]: Active
Activity [8]: Active
Activity [15]: Active
inhibition of growth at 300 µM [23]: 21%

COc1cc2nc3occc3c(OC)c2cc1OC [KOKUSAGININE]
inhibition of growth at 30 µM [3]: 80%
growth inhibition (GI) [4]: Active
growth inhibition (GI) [5]: Active
inhibition of growth at 300 µM [10]: 100%
inhibition of growth at 300 µM [19]: 50%

COc1c2occc2cc2ccc(=O)oc12 [METHOXSALEN]
Activity [13]: 15%
IC50 [20]: 125 µM
growth inhibition (GI) [11]: Active
inhibition of growth at 30 µM [3]: 80%
inhibition of growth at 300 µM [9]: 50%
growth inhibition (GI) [21]: Active
Activity [15]: Active
inhibition of growth at 300 µM [10]: 100%
inhibition of growth at 300 µM [23]: 29%

O=c1ccc2ccc(O)cc2o1 [UMBELLIFERONE]
Activity [12]: Active
Activity [13]: 15%
Activity [14]: Active
Activity [15]: Active
Activity [16]: Active
